From ChEMBL document CHEMBL4118192, “BET bromodomain ligands: Probing the WPF shelf to improve BRD4 bromodomain affinity and metabolic stability” (Bioorg Med Chem, 2018)

What was measured:
[1] = biological target: T1, Bromodomain-containing protein 4 (Homo sapiens, UniProt O60885); test: Inhibition of recombinant His6-tagged human BRD4 bromodomain 1 expressed in Escherichia coli BL21(DE3)-R3-pRARE2 cells preincubated for 30 mins followed by H4KAc4 peptide substrate addition measured after 30 mins by AlphaScreen assay
[2] = Apparent half life in human liver microsomes at 3 uM; format: ADME, microsome; details: read-out: t1/2(app)
[3] = Intrinsic clearance in human liver microsomes at 3 uM; format: ADME, microsome; details: read-out: CLH
[4] = biological target: Peregrin (Homo sapiens) (UniProt P55201); test: Inhibition of human partial length BRPF1 (E627 to G740 residues) expressed in bacterial expression system assessed as residual activity at 1 uM by BROMOscan assay relative to control
[5] = biological target: T1, Bromodomain-containing protein 4; test: Inhibition of human partial length BRD4 bromodomain 2 (K333 to E460 residues) expressed in bacterial expression system assessed as residual activity at 1 uM by BROMOscan assay relative to control
[6] = biological target: Bromodomain and WD repeat-containing protein 1 (Homo sapiens) (UniProt Q9NSI6); test: Inhibition of human partial length WDR9 bromodomain 2 (A1310 to E1430 residues) expressed in bacterial expression system assessed as residual activity at 1 uM by BROMOscan assay relative to control
Bromodomain and WD repeat-containing protein 1 (Homo sapiens), sequence (Q9NSI6 whole entry, the tested form may be a part): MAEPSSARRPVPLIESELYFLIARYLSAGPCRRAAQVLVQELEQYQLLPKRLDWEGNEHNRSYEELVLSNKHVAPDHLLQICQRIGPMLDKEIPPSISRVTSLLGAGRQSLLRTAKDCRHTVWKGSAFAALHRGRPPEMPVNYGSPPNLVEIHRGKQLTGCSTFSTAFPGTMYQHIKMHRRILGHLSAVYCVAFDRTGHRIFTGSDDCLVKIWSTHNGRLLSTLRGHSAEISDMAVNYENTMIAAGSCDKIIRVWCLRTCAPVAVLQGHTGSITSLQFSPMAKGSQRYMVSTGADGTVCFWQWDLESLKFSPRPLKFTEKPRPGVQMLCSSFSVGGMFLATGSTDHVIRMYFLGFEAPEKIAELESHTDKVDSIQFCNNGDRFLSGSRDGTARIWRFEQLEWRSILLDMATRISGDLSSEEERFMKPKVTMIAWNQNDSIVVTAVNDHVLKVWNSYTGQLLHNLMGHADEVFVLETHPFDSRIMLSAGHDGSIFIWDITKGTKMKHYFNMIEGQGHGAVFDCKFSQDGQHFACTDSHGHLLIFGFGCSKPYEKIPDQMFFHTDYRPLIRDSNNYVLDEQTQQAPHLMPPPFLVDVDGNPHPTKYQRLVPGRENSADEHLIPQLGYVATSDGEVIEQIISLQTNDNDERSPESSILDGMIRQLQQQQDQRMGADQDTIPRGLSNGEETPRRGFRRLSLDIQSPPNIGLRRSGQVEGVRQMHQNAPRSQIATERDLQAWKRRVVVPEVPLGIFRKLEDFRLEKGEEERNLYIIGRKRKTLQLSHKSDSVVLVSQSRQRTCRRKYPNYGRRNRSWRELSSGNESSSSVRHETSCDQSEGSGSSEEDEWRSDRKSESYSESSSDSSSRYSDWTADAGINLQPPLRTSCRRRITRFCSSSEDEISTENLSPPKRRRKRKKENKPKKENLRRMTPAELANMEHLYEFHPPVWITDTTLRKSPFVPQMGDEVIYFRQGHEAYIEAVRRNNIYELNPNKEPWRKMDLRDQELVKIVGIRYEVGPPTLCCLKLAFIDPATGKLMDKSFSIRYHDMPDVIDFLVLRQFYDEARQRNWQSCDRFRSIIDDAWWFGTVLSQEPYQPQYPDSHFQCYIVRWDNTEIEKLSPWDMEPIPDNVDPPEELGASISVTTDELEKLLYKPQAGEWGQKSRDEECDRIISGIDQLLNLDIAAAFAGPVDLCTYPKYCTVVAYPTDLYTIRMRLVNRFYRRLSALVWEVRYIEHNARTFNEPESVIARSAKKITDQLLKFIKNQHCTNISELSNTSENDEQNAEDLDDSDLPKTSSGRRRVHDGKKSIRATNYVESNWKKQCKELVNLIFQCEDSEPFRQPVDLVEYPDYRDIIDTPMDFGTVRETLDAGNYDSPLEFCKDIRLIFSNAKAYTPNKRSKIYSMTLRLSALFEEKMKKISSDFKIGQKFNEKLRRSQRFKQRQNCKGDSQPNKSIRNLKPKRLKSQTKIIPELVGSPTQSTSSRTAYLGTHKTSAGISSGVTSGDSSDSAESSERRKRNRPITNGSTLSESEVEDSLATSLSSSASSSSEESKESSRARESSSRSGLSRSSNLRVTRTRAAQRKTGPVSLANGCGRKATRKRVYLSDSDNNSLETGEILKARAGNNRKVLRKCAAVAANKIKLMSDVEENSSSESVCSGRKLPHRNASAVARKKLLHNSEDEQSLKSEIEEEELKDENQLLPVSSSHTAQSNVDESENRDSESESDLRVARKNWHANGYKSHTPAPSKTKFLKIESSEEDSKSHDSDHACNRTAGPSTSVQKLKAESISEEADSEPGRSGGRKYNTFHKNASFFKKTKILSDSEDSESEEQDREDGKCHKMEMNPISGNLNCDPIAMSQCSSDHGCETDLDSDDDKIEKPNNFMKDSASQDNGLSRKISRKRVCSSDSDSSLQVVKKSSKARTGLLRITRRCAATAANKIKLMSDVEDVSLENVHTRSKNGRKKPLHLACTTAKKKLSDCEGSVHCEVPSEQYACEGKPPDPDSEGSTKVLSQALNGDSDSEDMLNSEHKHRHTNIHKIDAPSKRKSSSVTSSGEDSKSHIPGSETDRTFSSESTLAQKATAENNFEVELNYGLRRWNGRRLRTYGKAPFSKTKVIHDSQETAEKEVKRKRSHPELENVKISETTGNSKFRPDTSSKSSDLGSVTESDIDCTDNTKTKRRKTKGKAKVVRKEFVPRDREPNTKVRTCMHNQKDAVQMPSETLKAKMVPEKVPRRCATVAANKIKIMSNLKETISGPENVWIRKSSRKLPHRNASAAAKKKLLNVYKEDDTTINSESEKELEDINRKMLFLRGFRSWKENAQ

[7] = biological target: T1, Bromodomain-containing protein 4; test: Inhibition of human partial length BRD4 bromodomain 1 (N44 to E168 residues) expressed in bacterial expression system assessed as residual activity at 1 uM by BROMOscan assay relative to control
[8] = biological target: Bromodomain testis-specific protein (Homo sapiens) (UniProt Q58F21); test: Inhibition of human partial length BRDT bromodomain 1 (N21 to E137 residues) expressed in bacterial expression system assessed as residual activity at 1 uM by BROMOscan assay relative to control
[9] = biological target: CREB-binding protein (Homo sapiens) (UniProt Q92793); test: Inhibition of human partial length CREBBP (R1081 to G1197 residues) expressed in bacterial expression system assessed as residual activity at 1 uM by BROMOscan assay relative to control
[10] = biological target: Histone acetyltransferase KAT2B (Homo sapiens) (UniProt Q92831); test: Inhibition of human partial length PCAF (G715 to D831 residues) expressed in bacterial expression system assessed as residual activity at 1 uM by BROMOscan assay relative to control
[11] = biological target: T1, Bromodomain-containing protein 4; test: Binding affinity to His6-tagged human BRD4 bromodomain 1 expressed in Escherichia coli BL21(DE3)-R3-pRARE2 cells by isothermal titration calorimetric method
[12] = system: A498; test: Growth inhibition of human A498 cells after 48 hrs by SRB assay; format: functional; details: A498, 48 h
Method in brief: (§1)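 In-house assay. Cells were seeded into 96-well plates at a density for exponential growth and treated with a concentration range for 48 h. They were then fixed in 10% (w/v) TCA and stained with sulforhodamine B. The 50% growth-inhibitory concentration relative to control cells was calculated as the mean of three repeats ± standard deviation.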

[13] = biological target: Bromodomain-containing protein 9 (Homo sapiens) (UniProt Q9H8M2); test: Inhibition of human partial length BRD9 (R130 to V259 residues) expressed in bacterial expression system assessed as residual activity at 1 uM by BROMOscan assay relative to control
[14] = biological target: SWI/SNF-related matrix-associated actin-dependent regulator of chromatin subfamily A member 4 (Homo sapiens) (UniProt P51532); test: Inhibition of human partial length SMARCA4 (A1448 to S1575 residues) expressed in bacterial expression system assessed as residual activity at 1 uM by BROMOscan assay relative to control
SWI/SNF-related matrix-associated actin-dependent regulator of chromatin subfamily A member 4 (Homo sapiens), sequence (P51532 whole entry, the tested form may be a part): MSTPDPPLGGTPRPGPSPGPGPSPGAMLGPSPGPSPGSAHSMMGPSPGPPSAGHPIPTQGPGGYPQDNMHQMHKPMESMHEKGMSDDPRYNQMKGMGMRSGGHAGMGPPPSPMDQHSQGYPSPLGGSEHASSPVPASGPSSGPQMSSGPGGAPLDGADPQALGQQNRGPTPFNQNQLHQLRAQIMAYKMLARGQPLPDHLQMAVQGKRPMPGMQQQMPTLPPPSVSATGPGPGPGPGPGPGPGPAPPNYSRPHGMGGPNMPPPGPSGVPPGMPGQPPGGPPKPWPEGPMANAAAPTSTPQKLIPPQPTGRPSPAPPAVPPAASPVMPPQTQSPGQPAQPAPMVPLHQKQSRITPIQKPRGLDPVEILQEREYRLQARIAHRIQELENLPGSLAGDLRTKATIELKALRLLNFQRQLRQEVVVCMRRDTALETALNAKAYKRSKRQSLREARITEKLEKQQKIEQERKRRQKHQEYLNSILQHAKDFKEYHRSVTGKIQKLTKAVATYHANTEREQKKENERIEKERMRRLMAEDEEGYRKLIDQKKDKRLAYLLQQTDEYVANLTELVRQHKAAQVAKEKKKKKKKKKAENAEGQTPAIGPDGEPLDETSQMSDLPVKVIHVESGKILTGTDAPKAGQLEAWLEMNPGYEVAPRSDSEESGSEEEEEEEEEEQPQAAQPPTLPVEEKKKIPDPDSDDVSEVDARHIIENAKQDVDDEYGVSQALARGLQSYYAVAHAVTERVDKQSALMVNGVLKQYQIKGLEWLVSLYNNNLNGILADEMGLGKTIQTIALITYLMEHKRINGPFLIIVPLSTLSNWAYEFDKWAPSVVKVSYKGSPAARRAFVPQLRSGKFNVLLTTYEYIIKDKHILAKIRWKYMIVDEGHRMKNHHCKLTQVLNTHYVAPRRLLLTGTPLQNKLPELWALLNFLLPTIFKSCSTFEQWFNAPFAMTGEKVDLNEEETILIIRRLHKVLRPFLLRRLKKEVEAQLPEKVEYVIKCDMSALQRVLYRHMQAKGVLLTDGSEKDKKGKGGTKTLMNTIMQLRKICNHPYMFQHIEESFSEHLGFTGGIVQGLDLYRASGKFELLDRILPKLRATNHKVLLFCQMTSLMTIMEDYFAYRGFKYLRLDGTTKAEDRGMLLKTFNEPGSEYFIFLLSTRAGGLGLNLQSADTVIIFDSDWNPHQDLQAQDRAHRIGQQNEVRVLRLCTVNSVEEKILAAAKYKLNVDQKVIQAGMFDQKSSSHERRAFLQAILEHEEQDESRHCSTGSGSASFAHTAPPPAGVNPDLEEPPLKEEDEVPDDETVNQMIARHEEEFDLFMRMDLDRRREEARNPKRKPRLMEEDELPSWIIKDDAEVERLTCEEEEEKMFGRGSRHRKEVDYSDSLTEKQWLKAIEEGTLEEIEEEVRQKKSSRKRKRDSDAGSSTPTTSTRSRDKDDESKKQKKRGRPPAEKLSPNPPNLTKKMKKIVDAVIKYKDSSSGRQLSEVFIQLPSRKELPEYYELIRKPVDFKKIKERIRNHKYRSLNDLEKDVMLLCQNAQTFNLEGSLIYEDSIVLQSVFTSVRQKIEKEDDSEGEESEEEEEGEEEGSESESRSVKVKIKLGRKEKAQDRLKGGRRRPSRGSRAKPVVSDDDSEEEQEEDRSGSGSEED

[15] = system: HT-29; test: Growth inhibition of human HT-29 cells after 48 hrs by SRB assay; format: functional; details: HT-29, 48 h; method in brief: as §1
[16] = biological target: ATPase family AAA domain-containing protein 2B (Homo sapiens) (UniProt Q9ULI0); test: Inhibition of human partial length ATAD2B (Q955 to R1082 residues) expressed in bacterial expression system assessed as residual activity at 1 uM by BROMOscan assay relative to control
[17] = biological target: Bromodomain-containing protein 3 (Homo sapiens) (UniProt Q15059); test: Inhibition of human partial length BRD3 bromodomain 1 (P24 to E144 residues) expressed in bacterial expression system assessed as residual activity at 1 uM by BROMOscan assay relative to control
Bromodomain-containing protein 3 (Homo sapiens), sequence (Q15059 2-726 limits assumed): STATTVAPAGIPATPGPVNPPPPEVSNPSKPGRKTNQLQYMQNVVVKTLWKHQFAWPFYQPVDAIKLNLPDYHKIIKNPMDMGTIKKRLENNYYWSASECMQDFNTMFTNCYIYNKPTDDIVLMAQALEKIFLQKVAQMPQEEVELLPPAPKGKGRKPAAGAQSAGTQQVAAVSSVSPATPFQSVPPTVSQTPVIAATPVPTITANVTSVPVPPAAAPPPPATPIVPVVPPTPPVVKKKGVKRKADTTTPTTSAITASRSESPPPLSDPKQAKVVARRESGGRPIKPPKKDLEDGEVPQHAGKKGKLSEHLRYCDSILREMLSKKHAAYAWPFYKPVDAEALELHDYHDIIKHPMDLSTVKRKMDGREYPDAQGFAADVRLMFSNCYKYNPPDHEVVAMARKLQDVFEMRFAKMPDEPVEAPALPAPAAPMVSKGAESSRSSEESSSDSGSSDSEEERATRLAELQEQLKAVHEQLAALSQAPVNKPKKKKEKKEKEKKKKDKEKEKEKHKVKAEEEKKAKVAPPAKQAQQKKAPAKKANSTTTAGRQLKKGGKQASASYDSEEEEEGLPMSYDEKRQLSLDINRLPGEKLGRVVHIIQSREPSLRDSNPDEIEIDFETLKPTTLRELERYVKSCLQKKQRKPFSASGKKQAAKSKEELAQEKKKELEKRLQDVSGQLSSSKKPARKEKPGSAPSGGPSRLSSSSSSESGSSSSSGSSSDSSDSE

[18] = system: MCF7; test: Growth inhibition of human MCF7 cells after 48 hrs by SRB assay; format: functional; details: MCF7, 48 h; method in brief: as §1
[19] = biological target: Bromodomain-containing protein 2 (Homo sapiens) (UniProt P25440); test: Inhibition of human partial length BRD2 bromodomain 1 (K71 to N194 residues) expressed in bacterial expression system assessed as residual activity at 1 uM by BROMOscan assay relative to control

Cc1noc(C)c1-c1cc(O)cc(CN2CCCC2)c1
IC50 ([1]; read-out: IC50): 3270 nM
IC50 ([1]; read-out: pIC50 (converted)): 3240 nM

Cc1noc(C)c1-c1cc(O)cc(C(O)c2ccccn2)c1 (stereo not given)
IC50 ([1]; read-out: IC50): 4680 nM
IC50 ([1]; read-out: pIC50 (converted)): 4680 nM

COc1cccc(C(O)c2cc(O)cc(-c3c(C)noc3C)c2)c1 (stereo not given)
IC50 ([1]; read-out: IC50): 478 nM
IC50 ([1]; read-out: pIC50 (converted)): 479 nM

Cc1noc(C)c1-c1cc(O)cc(CN2CCC(F)(F)CC2)c1
IC50 ([1]; read-out: IC50): 235 nM
IC50 ([1]; read-out: pIC50 (converted)): 234 nM
half-life at 3 µM [2]: 27 min
microsomal CLint at 3 µM [3]: 51.4 µL/min/mg

Cc1ccc(C(O)c2cc(O)cc(-c3c(C)noc3C)c2)cc1 (stereo not given)
IC50 ([1]; read-out: IC50): 296 nM
IC50 ([1]; read-out: pIC50 (converted)): 295 nM

COc1ccc(C(O)c2cc(O)cc(-c3c(C)noc3C)c2)cc1 (stereo not given)
IC50 ([1]; read-out: IC50): 585 nM
IC50 ([1]; read-out: pIC50 (converted)): 589 nM

Cc1noc(C)c1-c1cc(O)cc(C(O)C2CCCCC2)c1 (stereo not given)
IC50 ([1]; read-out: IC50): 166 nM
IC50 ([1]; read-out: pIC50 (converted)): 166 nM

Cc1noc(C)c1-c1cc(O)cc(C(O)c2cccnc2)c1 (stereo not given)
Activity [4]: 100%
Activity [5]: 1.1%
Activity [6]: 100%
Activity [7]: 4.6%
Activity [8]: 11%
Activity [9]: 29%
Activity [10]: 100%
Kd [11]: 247 nM
IC50 ([1]; read-out: IC50): 166 nM
IC50 ([1]; read-out: pIC50 (converted)): 166 nM
GI50 [12]: 4880 nM
Activity [13]: 100%
half-life at 3 µM [2]: 388 min
Activity [14]: 100%
GI50 [15]: 4400 nM
Activity [16]: 98%
Activity [17]: 1.5%
GI50 [18]: 1400 nM
Activity [19]: 1.8%
microsomal CLint at 3 µM [3]: 3.57 µL/min/mg

Cc1noc(C)c1-c1cc(O)cc(CN2CCCCC2)c1
IC50 ([1]; read-out: IC50): 4280 nM
IC50 ([1]; read-out: pIC50 (converted)): 4270 nM

Cc1noc(C)c1-c1cc(O)cc(C(O)c2ccc(Cl)cc2)c1 (stereo not given)
IC50 ([1]; read-out: IC50): 631 nM
IC50 ([1]; read-out: pIC50 (converted)): 631 nM

Cc1noc(C)c1-c1cc(O)cc(C(O)c2ccc(Cl)cn2)c1 (stereo not given)
IC50 ([1]; read-out: IC50): 495 nM
IC50 ([1]; read-out: pIC50 (converted)): 490 nM

Cc1noc(C)c1-c1cc(O)cc(Cc2ccccc2)c1
IC50 ([1]; read-out: IC50): 1100 nM
IC50 ([1]; read-out: pIC50 (converted)): 1100 nM

COc1ccccc1C(O)c1cc(O)cc(-c2c(C)noc2C)c1 (stereo not given)
IC50 ([1]; read-out: IC50): 270 nM
IC50 ([1]; read-out: pIC50 (converted)): 269 nM

Cc1noc(C)c1-c1cc(O)cc(C(=O)N2CCNCC2)c1
IC50 ([1]; read-out: IC50): 722 nM
IC50 ([1]; read-out: pIC50 (converted)): 724 nM

Cc1noc(C)c1-c1cc(O)cc(C(O)C2CC2)c1 (stereo not given)
IC50 ([1]; read-out: IC50): 377 nM
IC50 ([1]; read-out: pIC50 (converted)): 380 nM

Cc1noc(C)c1-c1cc(O)cc(C(O)c2ccncc2)c1 (stereo not given)
IC50 ([1]; read-out: IC50): 303 nM
IC50 ([1]; read-out: pIC50 (converted)): 302 nM

COc1ccc2c(c1)[C@]13CCCC[C@@H]1[C@H](C2)N(C)CC3 [DEXTROMETHORPHAN]
half-life at 3 µM [2]: 54.5 min
microsomal CLint at 3 µM [3]: 25.4 µL/min/mg

Cc1noc(C)c1-c1cc(O)cc(C(O)c2ccccc2F)c1 (stereo not given)
IC50 ([1]; read-out: IC50): 1420 nM
IC50 ([1]; read-out: pIC50 (converted)): 1410 nM

Cc1noc(C)c1-c1cc(O)cc(CN2CCOCC2)c1
IC50 ([1]; read-out: IC50): 956 nM
IC50 ([1]; read-out: pIC50 (converted)): 955 nM

Cc1noc(C)c1-c1cc(O)cc(C(=O)N2CCOCC2)c1
IC50 ([1]; read-out: IC50): 3800 nM
IC50 ([1]; read-out: pIC50 (converted)): 3800 nM

Cc1noc(C)c1-c1cc(O)cc(C(O)c2ccc(F)cc2)c1 (stereo not given)
IC50 ([1]; read-out: IC50): 842 nM
IC50 ([1]; read-out: pIC50 (converted)): 851 nM

Cc1noc(C)c1-c1cc(O)cc(C(O)c2ccc(Cl)c(Cl)c2)c1 (stereo not given)
IC50 ([1]; read-out: IC50): 945 nM
IC50 ([1]; read-out: pIC50 (converted)): 955 nM

Cc1noc(C)c1-c1cc(O)cc(CN2CCN(C)CC2)c1
IC50 ([1]; read-out: IC50): 1230 nM
IC50 ([1]; read-out: pIC50 (converted)): 1230 nM

Cc1noc(C)c1-c1cc(O)cc(C(O)c2cccc(F)c2)c1 (stereo not given)
IC50 ([1]; read-out: IC50): 793 nM
IC50 ([1]; read-out: pIC50 (converted)): 794 nM

Cc1noc(C)c1-c1cc(O)cc(CNCc2ccccc2)c1
IC50 ([1]; read-out: IC50): 2250 nM
IC50 ([1]; read-out: pIC50 (converted)): 2240 nM
